Activity calls are given as the source filed them.
Assays:
[1] = system: G561; experiment: Antiproliferative activity against human G561 cells at 1 uM incubated for 9 to 12 days by IncuCyte zoom live-cell imaging analysis; type: functional, cell-based; settings: time 9-12 day
How it was run: (§1)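 Adherent GSCs were cultured in serum-free medium with EGF and bFGF on poly-L-ornithine/laminin and plated in triplicate in 96-well plates. They were treated at 1 µM, with 1 µM SGC2096 or 0.05% DMSO as controls, for 9–12 days or until DMSO wells were confluent. Medium with drug was refreshed every 5 days. IncuCyte confluence was imaged every 8 h and normalized to each well's initial confluence.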

[2] = system: G411; experiment: Antiproliferative activity against human G411 cells at 1 uM incubated for 9 to 12 days by IncuCyte zoom live-cell imaging analysis; type: functional, cell-based; settings: time 9-12 day; how it was run: as §1
[3] = system: G583; experiment: Antiproliferative activity against human G583 cells at 1 uM incubated for 9 to 12 days by IncuCyte zoom live-cell imaging analysis; type: functional, cell-based; settings: time 9-12 day; how it was run: as §1
[4] = target: Protein arginine N-methyltransferase 5 (Homo sapiens) (UniProt O14744); experiment: Inhibition of PRMT5 in human G411 cells assessed as reduction in SDMA level at 1 uM after 5 days by Western blot analysis; type: cell-based; settings: time 5.0 day
How it was run: (§2)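 Symmetric dimethylarginine on SmB/B' was measured by western blot with IRDye secondary antibodies and infrared imaging.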

[5] = target: Protein arginine N-methyltransferase 5 (Homo sapiens) (UniProt O14744); experiment: Inhibition of PRMT5 in human G561 cells assessed as reduction in SDMA level at 1 uM after 5 days by Western blot analysis; type: cell-based; settings: time 5.0 day; how it was run: as §2
[6] = target: Protein arginine N-methyltransferase 5 (Homo sapiens) (UniProt O14744); experiment: Inhibition of PRMT5 in human G583 cells assessed as reduction in SDMA level at 1 uM after 5 days by Western blot analysis; type: cell-based; settings: time 5.0 day; how it was run: as §2

Protein arginine N-methyltransferase 5 (Homo sapiens), sequence (O14744 whole entry): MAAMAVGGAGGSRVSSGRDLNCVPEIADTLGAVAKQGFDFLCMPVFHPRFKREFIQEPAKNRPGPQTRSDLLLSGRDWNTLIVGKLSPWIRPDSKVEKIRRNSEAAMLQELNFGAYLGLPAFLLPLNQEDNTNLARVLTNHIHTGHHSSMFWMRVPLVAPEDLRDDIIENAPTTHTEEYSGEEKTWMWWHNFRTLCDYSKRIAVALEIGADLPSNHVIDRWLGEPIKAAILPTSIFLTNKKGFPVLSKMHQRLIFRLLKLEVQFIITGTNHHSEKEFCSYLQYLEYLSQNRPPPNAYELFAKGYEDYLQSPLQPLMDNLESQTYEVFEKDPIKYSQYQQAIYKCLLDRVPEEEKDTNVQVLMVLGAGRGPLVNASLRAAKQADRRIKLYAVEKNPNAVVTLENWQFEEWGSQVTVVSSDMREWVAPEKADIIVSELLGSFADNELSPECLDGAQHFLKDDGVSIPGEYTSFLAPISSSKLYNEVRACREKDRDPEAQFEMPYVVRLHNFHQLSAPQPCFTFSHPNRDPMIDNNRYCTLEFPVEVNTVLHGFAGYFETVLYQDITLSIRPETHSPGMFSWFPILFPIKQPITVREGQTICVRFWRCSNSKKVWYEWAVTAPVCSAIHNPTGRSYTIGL

O=C(NC[C@H](O)CN1CCCCC1)c1ccnc(NC2CCC2)c1
inactive: Activity [1] | Activity [2] | Activity [3] | inhibition [4] | inhibition [5] | inhibition [6]

Source: ChEMBL document CHEMBL5653632, “PRMT5 inhibition disrupts splicing and stemness in glioblastoma” (Nat Commun, 2021)
